Screening results: PubChem, several laboratories
KLK7 zymogen act – activators of human kallikrein-7 zymogen. P49862. purified proKLK7, EDANS-DABCYL substrate fluorescence; 100% is mature enzyme control, 0% vehicle. activation, % at 7 µM. actives 0.9% (n = 370,000);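 active means activation above the mean of all tested compounds plus 3 SD, computed per campaign excluding outliers beyond control limits, cut at about 13% in these data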
CendR NRP1 mod – modulators of CendR peptide binding to human neuropilin-1 | actives 0.85% (n = 360,000) | O14786 | FAM-RPARPAR peptide binding to NRP-1, fluorescence polarization | inhibition, % at 25 µM;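 active means inhibition or corrected inhibition above about 18%, plus a signal ratio from 0.5 to 1.5, limit read from the data, passing the limit was not always enough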
DDE Tn6 FP inh – disrupts Tn6 cyclic peptide binding to fibrin D-Dimer-E complex. AID 720509. actives 0.21% (n = 370,000). Fibrin DD(E) TRITC-Tn6 fluorescence polarization displacement. inhibition, % at 8.3 µM;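 active means inhibition above a per-campaign cutoff: mean of compounds within control limits plus 3 SD, cut at about 15% in these data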;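 further: 0% = median of all compound wells on the plate and 100% = blocking peptide control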
Target sequence (P02675 whole entry, looked up): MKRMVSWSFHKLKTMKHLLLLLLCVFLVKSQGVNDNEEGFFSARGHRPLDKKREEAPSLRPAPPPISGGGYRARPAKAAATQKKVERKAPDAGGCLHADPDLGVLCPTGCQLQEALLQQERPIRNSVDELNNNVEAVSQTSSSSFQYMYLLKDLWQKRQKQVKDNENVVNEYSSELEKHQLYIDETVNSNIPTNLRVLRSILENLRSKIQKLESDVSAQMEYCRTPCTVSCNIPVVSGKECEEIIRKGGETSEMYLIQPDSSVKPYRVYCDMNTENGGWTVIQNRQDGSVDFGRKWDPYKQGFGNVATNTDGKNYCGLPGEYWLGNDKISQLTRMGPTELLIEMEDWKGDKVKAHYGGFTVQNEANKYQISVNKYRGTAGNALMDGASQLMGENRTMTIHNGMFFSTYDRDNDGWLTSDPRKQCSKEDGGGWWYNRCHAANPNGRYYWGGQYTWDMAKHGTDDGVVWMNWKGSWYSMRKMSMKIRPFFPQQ
DDE Tn7 FP inh – disrupts Tn7 cyclic peptide binding to fibrin D-Dimer-E complex; P02675; FP displacement of FITC-Tn7 peptide from fibrin DD(E); 0% = median of compound wells per plate; inhibition, % at 8.3 µM; actives 0.13% (n = 370,000);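 active means inhibition above the mean of compounds falling within the control limits plus 3 SD of them, cut at about 14% in these data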;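 further: 0% = plate median of compound wells and 100% = 10 µM Aha-Tn7 peptide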
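system = human fibrin DD(E) protein | quantity = DD(E) 2 µM final | medium = Tris/NaCl/CaCl2 buffer, pH 7.8 | also added = labelled Tn7 tracer, 0.1 µM | compound dosing = single point at 8.3 µM | timing = compound with protein 10 min, then 3 h after probe, room temperature | signal = FP measurement | benchmarks = Aha-Tn7 high control | repeats = one replicate per compound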
CRFBP-R2 agonist – CRF-BP/CRF-R2 complex agonism. AID 588473. HEK293 CRF-R2/CRF-BP, calcium dye fluorescence (FLIPR); percent of saturating CRF peptide response. actives 0.46% (n = 350,000). activation, % at 13.2 µM;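 active means activation of at least 50%, plus an integration ratio under a set limit after plate pattern correction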;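 further: plate controls were neutral control wells without compound for no effect and CRF at EC100 for full effect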
CRFBP-R2 block – antagonists of CRF-binding protein/CRF-R2 receptor complex. HEK293 CRF-R2/CRF-BP, CRF-induced calcium fluorescence. inhibition, % at 11.8 µM. actives 0.59% (n = 350,000). AID 588475;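 active means inhibition of the ligand-induced calcium signal above about 50% at the single tested concentration, limit read from the data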
Tn7 DDE conf – DD(E)-Tn7 binding inhibition, FP confirmation | shares compounds with DDE Tn7 FP inh | inhibition, % at 8.3 µM | FP displacement of TRITC-Tn7 peptide from DD(E); 0% set at plate's compound-well median | actives 5% (n = 460);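 active means inhibition above the campaign cutoff, the mean of compounds within control limits plus 3 SD, cut at about 14% in these data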;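 further: 100% = median FP of high control wells holding Aha-Tn7 inhibitor peptide; displacers lower polarization since freed probe rises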
DDE Tn7 FP ctr – DD(E)-Tn7 binding inhibition, counter-screen | shares compounds with DDE Tn7 FP inh | inhibition, % at 8.3 µM | AID 720633 | actives 3% (n = 460) | fibrin DD(E), TRITC-Tn7 probe displacement, fluorescence polarization;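 active means inhibition above the cutoff, the mean of compounds lying between the control bounds plus 3 SD of those compounds, cut at about 17% in these data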;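 further: 0% = median of compound sample wells and 100% = excess unlabeled Aha-Tn7 peptide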
Tn6 DDE ctr – counter-screen hit for Tn6 peptide-fibrin DD(E) binding disruption; shares compounds with DDE Tn6 FP inh; TRITC-Tn6 fluorescence polarization displacement; 0% = median of compound wells, not DMSO; inhibition, % at 8.3 µM; actives 2% (n = 680);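 active means inhibition above the mean of test compounds lying between the control limits plus 3 SD of those, cut at about 14% in these data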;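 further: 0% = median of compound wells and 100% = wells with Aha-Tn7 blocking peptide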
DDE Tn6 confirm – DD(E)-Tn6 binding inhibition, FP confirmation; shares compounds with DDE Tn6 FP inh; FP displacement of TRITC-Tn6 peptide from DD(E); 0% = per-plate median of test wells; inhibition, % at 8.3 µM; actives 10% (n = 680);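 active means inhibition above the mean of compounds lying within the control limits plus 3 SD, cut at about 16% in these data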;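 further: 100% = high control wells holding a competing inhibitor peptide at 10 µM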
Starred values were filed as active, the others as inactive; · = not tested or not shown; + = active, no number. In the library only some 2.9% were active in any assay of this set; here they are far more common.

SMILES | KLK7 zymogen act | CendR NRP1 mod | DDE Tn6 FP inh | DDE Tn7 FP inh | CRFBP-R2 agonist | CRFBP-R2 block | Tn6 DDE ctr | DDE Tn6 confirm | others
Cn1c(O)c(C=Nc2ccccc2)c(=O)n(C)c1=O | -1 | 10 | 5 | 2 | 0 | -3 | · | ·
COc1cc2c(c3oc4cccc(O)c4c(=O)c13)[C@@H]1C=CO[C@@H]1O2 | 0 | · | -2 | -3 | · | · | · | ·
CNc1ccc2nc3ccccc3[n+](C)c2c1 | 1 | 29* | + | -1 | 0 | 0 | -8 | 94*
O=C1NC(=O)N(c2ccc3c(c2)OCO3)C(=O)/C1=C/c1ccc(N2CCCC2)o1 | 0 | -195 | 0 | -12 | 30 | -33 | · | ·
CCOC(=O)C(O)(c1ccc(NC(=O)NC2CCCCC2)cc1)C(F)(F)F (configuration not stated) | 0 | 11 | 17* | 5 | 2 | -47 | 4 | -8
c1ccc(-c2nc3ccccc3nc2-c2ccc(CN3CCC(n4nnc5ccccc54)CC3)cc2)cc1 | -10 | · | 0 | -2 | · | · | · | ·
CN1/C(=C\C=Nc2ccccc2)C(C)(C)c2ccccc21 | 0 | -26 | 6 | -8 | 3 | -16 | · | ·
CC(C)C[C@H]1N=C(c2ccccc2)c2ccccc2N(CC(=O)NC(C)(C)C)C1=O | 0 | · | 5 | 2 | · | · | · | ·
Cc1ccc2c(c1)[C@@H]1CN(C)CC[C@@H]1N2C(=O)Nc1cccc(C(F)(F)F)c1 | 0 | 6 | 17* | 6 | 15 | -83 | 1 | -2
O=C(NCCN1CCC2(CC1)C(=O)NCN2c1ccccc1)c1ccc2ccccc2c1 | 1 | · | 5 | 2 | · | · | · | ·
Cc1cccc(-n2c(O)c(C=NCCN3CCNCC3)c(=O)[nH]c2=S)c1 | 0 | -3 | 16* | -2 | 5 | -4 | -2 | -4
COC(=O)CC1(CC(=O)OC)C(=O)NC(=O)NC1=O | 0 | -5 | 18* | -1 | 0 | -5 | -5 | -13
CCCCn1c(O)c(C(CC)=Nc2ccc(C(=O)O)cc2)c(=O)[nH]c1=O | 0 | -7 | 3 | 15* | 0 | 11 | · | · | Tn7 DDE conf=4;DDE Tn7 FP ctr=2
CN(C)c1ccc(/C=C/C=C2/C(=O)NC(=O)N(c3ccccc3)C2=O)cc1 | 1 | -123 | 23* | 2 | 47 | -45 | 10 | 40*
COC12c3ccccc3-c3ccccc3C1C(C(=O)O)C2C(=O)O (configuration not stated) | 0 | -11 | 6 | -8 | · | · | · | ·
ClCCNc1nc2ccc(Cl)cc2[nH]1 | -1 | 0 | 3 | 14* | 1 | 17 | · | · | Tn7 DDE conf=-6;DDE Tn7 FP ctr=-8
Cc1ccccc1C(=O)NCCN1CCC2(CC1)C(=O)NCN2c1ccccc1 | 0 | · | -7 | 8 | · | · | · | ·
CC(C)(C)NC(=O)C1CN=C(c2ccccc2)c2cc(Cl)ccc2N1C(=O)C1CCC1 (configuration not stated) | 0 | · | 1 | 2 | · | · | · | ·
C[n+]1c2ccccc2nc2ccc(NCCO)cc21 | 0 | 14 | + | -1 | 1 | -10 | 1 | 122*
COC(=O)CC1(CC(=O)OC)C(=O)N(c2ccccc2)C(=O)N(c2ccccc2)C1=O | 0 | 9 | -1 | -10 | 10 | -22 | · | ·
NC(Cc1ccc(N(CCCl)CCCl)cc1)C(=O)O (configuration not stated) | -1 | · | 6 | 9 | · | · | · | ·
COC(=O)C(O)(c1ccc(N=Cc2ccccc2O)c(C)c1)C(F)(F)F (configuration not stated) | 0 | -6 | 4 | 16* | -6 | 33 | · | · | Tn7 DDE conf=-1;DDE Tn7 FP ctr=-3
CCN1/C(=C/C=C/C2=[N+](CC)c3ccccc3C2(C)C)C(C)(C)c2ccccc21 | 1 | 126 | + | -92 | 139* | -43 | -132 | 93*
